According to ChEMBL document CHEMBL1148274, “Bile acid amides derived from chiral amino alcohols: novel antimicrobials and antifungals” (Bioorg Med Chem Lett, 2004):
Values after ≈ are worked out from the molar mass of the structure shown.

Experiments:
[1] = system: Aspergillus niger; assay: Antifungal activity against Aspergillus niger was determined by twofold Micro-broth dilution assay; type: functional, organism-based; settings: Aspergillus niger; read-out: IC50
Procedure, shortened: (§1)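 Fungal strains tested by two-fold serial broth microdilution in microtitre plates. Cells diluted in phosphate-buffered saline to 10^6 cfu/mL and inoculated at a final 10^3 cells per 150 µL medium. Medium/inoculum and solvent controls were included. Incubation at 28 °C, then OD read at 600 nm. IC50 is the concentration at which growth is 50% of the control inoculum.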

[2] = system: Aspergillus flavus; assay: Antifungal activity against Aspergillus flavus was determined by twofold Micro-broth dilution assay; type: functional, organism-based; settings: Aspergillus flavus; read-out: IC50; procedure, shortened: as §1
[3] = system: Candida albicans; assay: Antifungal activity against Candida albicans was determined by twofold Micro-broth dilution assay; type: functional, organism-based; settings: Candida albicans; read-out: IC50; procedure, shortened: as §1
[4] = system: Cryptococcus neoformans; assay: Antifungal activity against Cryptococcus neoformans was determined by twofold Micro-broth dilution assay; type: functional, organism-based; procedure, shortened: as §1
[5] = system: Enterococcus faecalis; assay: Antibacterial activity against gram positive bacteria Enterococcus faecalis was determined by twofold Micro-broth dilution assay; type: functional, organism-based
Procedure, shortened: (§2)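 Broth microdilution with two-fold serial dilutions of compound added to pre-inoculated microtitre plates. Inoculum diluted in phosphate-buffered saline to 10^6 cfu/mL, then plated at a final 10^3 cells per 150 µL medium. Controls were medium plus inoculum and a solvent control at the highest-concentration solvent level. Plates incubated at 37 °C and read by OD at 600 nm. IC50 is the concentration giving 50% of control-inoculum growth.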

[6] = system: Escherichia coli; assay: Antibacterial activity against gram negative bacteria Escherichia coli was determined by twofold Micro-broth dilution assay; type: functional, organism-based; procedure, shortened: as §2
[7] = system: Klebsiella aerogenes; assay: Antibacterial activity against gram negative bacteria Enterobacter aerogens was determined by twofold Micro-broth dilution assay; type: functional, organism-based; procedure, shortened: as §2
[8] = system: Histoplasma capsulatum; assay: Antifungal activity against Histoplasma capsulatum was determined by twofold Micro-broth dilution assay; type: functional, organism-based
Procedure, shortened: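 Fungal broth microdilution. Cells were diluted to 10^6 cfu/mL in phosphate-buffered saline and seeded at a final 10^3 cells per well. Two-fold serial compound dilutions were added. Plates carried inoculum-only and solvent controls, the solvent matched to the highest concentration. After incubation at 28 °C, OD was read at 600 nm. IC50 is the concentration where growth is 50% of control.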

[9] = system: Nannizzia gypsea; assay: Antifungal activity against Microsporum gypseum was determined by twofold Micro-broth dilution assay; type: functional, organism-based; settings: Nannizzia gypsea; read-out: IC50; procedure, shortened: as §1
[10] = system: Salmonella typhimurium; assay: Antibacterial activity against gram negative bacteria Salmonella Typhimurium was determined by twofold Micro-broth dilution assay; type: functional, organism-based, Salmonella enterica subsp. enterica serovar Typhimurium; settings: Salmonella enterica; procedure, shortened: as §2
[11] = system: Salmonella typhi; assay: Antibacterial activity against gram negative bacteria Salmonella typhi was determined by twofold Micro-broth dilution assay; type: functional, organism-based, Salmonella enterica subsp. enterica serovar Typhi; settings: Salmonella enterica
[12] = system: Staphylococcus aureus; assay: Antibacterial activity against gram positive bacteria Staphylococcus aureus was determined by twofold Micro-broth dilution assay; type: functional, organism-based; procedure, shortened: as §2
[13] = system: Shigella flexneri; assay: Antibacterial activity against gram negative bacteria Shigella flexenerii was determined by twofold Micro-broth dilution assay; type: functional, organism-based; procedure, shortened: as §2
[14] = system: Sporothrix schenckii; assay: Antifungal activity against Sporothrix schenck ii was determined by twofold Micro-broth dilution assay; type: functional, organism-based; settings: Sporothrix schenckii; read-out: IC50; procedure, shortened: as §1
[15] = system: Streptococcus mutans; assay: Antibacterial activity against gram positive bacteria Streptococcus mutans was determined by twofold Micro-broth dilution assay; type: functional, organism-based; procedure, shortened: as §2
[16] = system: Trichophyton rubrum; assay: Antifungal activity against Trichophyton rubrum was determined by twofold Micro-broth dilution assay; type: functional, organism-based; settings: Trichophyton rubrum; read-out: IC50; procedure, shortened: as §1
[17] = system: Staphylococcus epidermidis; assay: Antibacterial activity against gram positive bacteria Staphylococcus epidermidis was determined by twofold Micro-broth dilution assay; type: functional, organism-based; procedure, shortened: as §2
[18] = system: Nannizzia gypsea; assay: Antifungal activity against Microsporum gypseum was determined by twofold Micro-broth dilution assay; No data; type: functional, organism-based; procedure, shortened: as §1
[19] = system: Sporothrix schenckii; assay: Antifungal activity against Sporothrix schenck ii was determined by twofold Micro-broth dilution assay; No data; type: functional, organism-based; procedure, shortened: as §1

| SMILES | IC50 [1] [µg/mL] | IC50 [2] [µg/mL] | IC50 [3] [µg/mL] | IC50 [4] [µg/mL] | IC50 [5] [µg/mL] | IC50 [6] [µg/mL] | IC50 [7] [µg/mL] | IC50 [8] [µg/mL] | IC50 [9] [µg/mL] | IC50 [10] [µg/mL] | IC50 [11] [µg/mL] | IC50 [12] [µg/mL] | IC50 [13] [µg/mL] | IC50 [14] [µg/mL] | IC50 [15] [µg/mL] | IC50 [16] [µg/mL] | IC50 [17] [µg/mL] | IC50 [18] [µg/mL] | IC50 [19] [µg/mL] |
| --- | --- | --- | --- | --- | --- | --- | --- | --- | --- | --- | --- | --- | --- | --- | --- | --- | --- | --- | --- |
| C[C@H](CCC(=O)N[C@@H](CO)[C@@H](O)c1ccccc1)[C@H]1CC[C@H]2[C@@H]3C(O)C[C@@H]4C[C@H](O)CC[C@]4(C)[C@H]3C[C@H](O)[C@]12C (some centres not stated) | > 250 | > 250 | > 250 | > 250 | 40 (≈ 71.7 µM) | > 250 | > 250 | > 250 | > 250 | > 250 | > 250 | > 250 | > 250 | > 250 | 60 (≈ 108 µM) | > 250 | 20 (≈ 35.9 µM) |  |  |
| C[C@H](CCC(=O)N[C@H](CO)[C@H](O)c1ccccc1)[C@H]1CC[C@H]2[C@@H]3C(O)C[C@@H]4C[C@H](O)CC[C@]4(C)[C@H]3C[C@H](O)[C@]12C (some centres not stated) | > 250 | > 250 | > 250 | > 250 | 60 (≈ 108 µM) | > 250 | > 250 | > 250 | > 250 | > 250 | > 250 | > 250 | > 250 | > 250 | 40 (≈ 71.7 µM) | > 250 | 40 (≈ 71.7 µM) |  |  |
| Clc1ccccc1C(c1ccccc1)(c1ccccc1)n1ccnc1 [CLOTRIMAZOLE] | 5 (≈ 14.5 µM) | 0.5 (≈ 1.45 µM) | 0.0312 (≈ 0.0906 µM) |  |  |  |  |  | 0.625 (≈ 1.81 µM) |  |  |  |  | 0.0312 (≈ 0.0906 µM) |  | 0.625 (≈ 1.81 µM) |  |  |  |
| C[C@H](CCC(=O)N[C@H](CO)[C@H](O)c1ccc([N+](=O)[O-])cc1)[C@H]1CC[C@H]2[C@@H]3CC[C@@H]4C[C@H](O)CC[C@]4(C)[C@H]3C[C@H](O)[C@]12C | > 250 | > 250 | > 250 | > 250 | 15 (≈ 25.6 µM) | > 250 | > 250 | > 250 | > 250 | > 250 | > 250 | 7.5 (≈ 12.8 µM) | > 250 | > 250 | 4 (≈ 6.82 µM) | > 250 | 7.5 (≈ 12.8 µM) |  |  |
| C[C@H](CCC(=O)N[C@H](CO)[C@H](O)c1ccccc1)[C@H]1CC[C@H]2[C@@H]3CC[C@@H]4C[C@H](O)CC[C@]4(C)[C@H]3C[C@H](O)[C@]12C | > 250 | > 250 | > 250 | > 250 | 60 (≈ 111 µM) | > 250 | > 250 | > 250 | > 250 | > 250 | > 250 | 40 (≈ 73.8 µM) | > 250 | > 250 | 25 (≈ 46.1 µM) | > 250 | 40 (≈ 73.8 µM) |  |  |
| C[C@@H]1[C@H](O)[C@@H](C)/C=C/C=C/C=C/C=C/C=C/C=C/C=C/[C@H](O[C@@H]2O[C@H](C)[C@@H](O)[C@H](N)[C@@H]2O)C[C@@H]2O[C@](O)(C[C@@H](O)C[C@@H](O)[C@H](O)CC[C@@H](O)C[C@@H](O)CC(=O)O[C@H]1C)C[C@H](O)[C@H]2C(=O)O [AMPHOTERICIN B] | 2.5 (≈ 2.71 µM) | 5 (≈ 5.41 µM) | 0.0625 (≈ 0.0676 µM) |  |  |  |  |  |  |  |  |  |  |  |  | 2.5 (≈ 2.71 µM) |  | 2.5 (≈ 2.71 µM) | 5 (≈ 5.41 µM) |
| C[C@H](CCC(=O)N[C@@H](CO)[C@@H](O)c1ccc([N+](=O)[O-])cc1)[C@H]1CC[C@H]2[C@@H]3C(O)C[C@@H]4C[C@H](O)CC[C@]4(C)[C@H]3C[C@H](O)[C@]12C (some centres not stated) | > 250 | > 250 | > 250 | > 250 | > 250 | > 250 | > 250 | > 250 | > 250 | > 250 | > 250 | 75 (≈ 124 µM) | > 250 | > 250 | 40 (≈ 66.4 µM) | > 250 | > 250 |  |  |
